The source made the active and inactive calls. The rule behind the calls is not given here.
What was measured:
MCF7 [1] = assay: Antiproliferative activity against human MCF7 cells assessed as reduction in cell growth incubated for 48 hrs by CCK8 assay; format: functional, cell-based; details: MCF7, 48 h
How it was run: (§1)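 CCK-8 viability assay. Cells seeded at 4000/well in 10% FBS medium for 24 h, then given compound diluted from DMSO stocks into 2% FBS medium at 100, 50, 25, 12.5, 6.25 and 3.125 µM (0.1% DMSO final). After 48 h, CCK-8 was added (0.5 mg/mL) for 2 h at 37 °C and OD450 read. Triplicates; IC50 fitted from mean viability.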

Ishikawa [2] = assay: Antiproliferative activity against human Ishikawa cells assessed as reduction in cell growth incubated for 48 hrs by CCK8 assay; format: functional, cell-based; how it was run: as §1
MDA-MB-231 = assay: Antiproliferative activity against human MDA-MB-231 cells assessed as reduction in cell growth incubated for 48 hrs by CCK8 assay; format: functional, cell-based; details: MDA-MB-231, 48 h; how it was run: as §1
MCF7 [3] = assay: Potency index, ratio of raloxifene IC50 to test compound IC50 for human MCF7 cells assessed as reduction in cell growth incubated for 48 hrs by CCK8 assay; format: functional
Ishikawa [4] = assay: Potency index, ratio of raloxifene IC50 to test compound IC50 for human Ishikawa cells assessed as reduction in cell growth incubated for 48 hrs by CCK8 assay; format: functional
MCF7 [5] = assay: Downregulation of ERalpha expression in human MCF7 cells at 0.5 uM incubated for 24 hrs by Western blot assay; format: functional, cell-based
How it was run: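 MCF-7 cells were kept in phenol red-free DMEM/F12 with 10% serum for 72 h before plating, then treated at 125, 250 and 500 nM for 24 h. Cells were lysed in RIPA buffer, protein was measured by BCA, and equal amounts were run on 10% SDS-PAGE and transferred to PVDF. ERα band intensity was normalized to GAPDH in each repeat.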

[6] = Half life in rat liver microsomes; format: ADME, Microsome
[7] = Intrinsic clearance in rat; format: ADME
[8] = Half life in rat plasma; format: ADME, cell-free
[9] = biological target: T1, Estrogen receptor (Homo sapiens) (UniProt P03372); assay: Covalent antagonist activity at ERalpha in human MCF7 cells assessed as decrease in estradiol-induced TFF1 mRNA expression level at 0.25 to 10 uM measured after 24 hrs by RT-PCR analysis; format: cell-based; details: filed as antagonist, dose 0.25-10 µM
T1 sequence (whole entry): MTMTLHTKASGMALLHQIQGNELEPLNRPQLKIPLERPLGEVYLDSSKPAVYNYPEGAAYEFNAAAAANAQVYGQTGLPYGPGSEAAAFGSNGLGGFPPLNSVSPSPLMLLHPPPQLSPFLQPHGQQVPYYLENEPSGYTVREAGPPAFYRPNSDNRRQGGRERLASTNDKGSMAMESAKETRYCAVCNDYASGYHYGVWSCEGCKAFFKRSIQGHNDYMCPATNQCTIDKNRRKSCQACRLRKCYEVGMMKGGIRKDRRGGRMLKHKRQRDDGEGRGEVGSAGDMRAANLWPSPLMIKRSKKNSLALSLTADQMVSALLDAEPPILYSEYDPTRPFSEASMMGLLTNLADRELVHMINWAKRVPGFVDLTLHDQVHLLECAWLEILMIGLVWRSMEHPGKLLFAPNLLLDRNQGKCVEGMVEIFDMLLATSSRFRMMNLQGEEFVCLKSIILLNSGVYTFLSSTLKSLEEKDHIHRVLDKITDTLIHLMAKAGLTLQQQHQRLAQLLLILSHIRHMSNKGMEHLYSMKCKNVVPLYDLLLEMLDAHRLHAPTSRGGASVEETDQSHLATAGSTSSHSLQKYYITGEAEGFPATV
How it was run: (§2)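 MCF-7 cells stimulated with estradiol, then co-incubated 24 h with compound at 0.25, 0.5, 1 and 10 µM. RNA was reverse-transcribed and GREB1 or TFF1 measured by SYBR Green qPCR: 95 °C 10 min, then 40 cycles of 95 °C 5 s, 60 °C 60 s, 95 °C 15 s. Normalised to GAPDH, ΔΔCT method.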

[10] = biological target: T1, Estrogen receptor (Homo sapiens); assay: Covalent antagonist activity at ERalpha in human MCF7 cells assessed as decrease in estradiol-induced GREB1 mRNA expression level at 0.25 to 10 uM measured after 24 hrs by RT-PCR analysis; format: cell-based; details: filed as antagonist, dose 0.25-10 µM; how it was run: as §2
[11] = biological target: T1, Estrogen receptor (Homo sapiens); assay: Covalent antagonist activity at ERalpha receptor in human ishikawa cells assessed as suppression of E2-stimulated PGR expression at 0.25 to 10 uM measured after 3 days by RT-PCR analysis; format: cell-based; details: filed as antagonist, dose 0.25-10 µM, time 3.0 day
How it was run: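 Ishikawa cells stimulated with E2 and exposed 3 days to compound at 0.25, 0.5, 1 and 10 µM. PGR mRNA quantified by SYBR Green real-time PCR, normalised to GAPDH, ΔΔCT method.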

SMILES | IC50 (MCF7 [1]) [µM] | IC50 (Ishikawa [2]) [µM] | IC50 (MDA-MB-231) [µM] | further results
CNC(=O)/C=C/CN1CC(Oc2ccc(Oc3c(-c4ccc(F)cc4)sc4cc(O)ccc34)cc2)C1 | > 25 | > 25 | > 50 | –
C/C=C/C(=O)N1CC(Oc2ccc(Oc3c(-c4ccc(F)cc4)sc4cc(O)ccc34)cc2)C1 | 28 | 9.4 | > 50 | –
O=C(/C=C/CN1CC(Oc2ccc(Oc3c(-c4ccc(F)cc4)sc4cc(O)ccc34)cc2)C1)N1CCOCC1 | 8.9 | 9.84 | > 50 | Ratio IC50 (MCF7 [3]): 2; Ratio IC50 (Ishikawa [4]): 1.26
C=CC(=O)NCCOc1ccc(Oc2c(-c3ccc(F)cc3)sc3cc(O)ccc23)cc1 | 23 | > 25 | > 50 | –
CN(C)C(=O)/C=C/CNCCOc1ccc(Oc2c(-c3ccc(F)cc3)sc3cc(O)ccc23)cc1 | 13.8 | 11.9 | > 50 | –
O=C(c1ccc(OCCN2CCCCC2)cc1)c1c(-c2ccc(O)cc2)sc2cc(O)ccc12 [RALOXIFENE] | 19.9 | 12.4 | > 50 | –
C=C(C)C(=O)N1CC(Oc2ccc(Oc3c(-c4ccc(F)cc4)sc4cc(O)ccc34)cc2)C1 | > 25 | 14.2 | > 50 | –
C[C@]12CC[C@@H]3c4ccc(O)cc4C[C@@H](CCCCCCCCC[S+]([O-])CCCC(F)(F)C(F)(F)F)[C@H]3[C@@H]1CC[C@@H]2O (some centres not stated) | – | – | – | inhibition (MCF7 [5]): inactive
O=C(/C=C/CNCCOc1ccc(Oc2c(-c3ccc(F)cc3)sc3cc(O)ccc23)cc1)N1CCCC1 | 7.61 | 11.2 | > 50 | –
O=C(c1ccc(F)cc1)C1CCN(CCn2c(=O)[nH]c3ccccc3c2=O)CC1 [KETANSERIN] | – | – | – | half-life [6]: 18.8 min; CLint scaled [7]: 132 mL/min/kg
O=C(/C=C/CNCCOc1ccc(Oc2c(-c3ccc(F)cc3)sc3cc(O)ccc23)cc1)N1CCCCC1 | 16.4 | 8.43 | > 50 | –
CN(C)C(=O)/C=C/CN1CC(Oc2ccc(Oc3c(-c4ccc(F)cc4)sc4cc(O)ccc34)cc2)C1 | 22.3 | 11.2 | > 50 | –
O=C(/C=C/CN1CC(Oc2ccc(Oc3c(-c4ccc(F)cc4)sc4cc(O)ccc34)cc2)C1)N1CCCC1 | 8.45 | 9.15 | > 50 | Ratio IC50 (MCF7 [3]): 2; Ratio IC50 (Ishikawa [4]): 1.35
C=CC(=O)N1CC(Oc2ccc(Oc3c(-c4ccc(F)cc4)sc4cc(O)ccc34)cc2)C1 | 23.5 | 12.3 | > 50 | –
CNC(=O)/C=C/CNCCOc1ccc(Oc2c(-c3ccc(F)cc3)sc3cc(O)ccc23)cc1 | 16.1 | 15.5 | > 50 | –
C=C(C)C(=O)NCCOc1ccc(Oc2c(-c3ccc(F)cc3)sc3cc(O)ccc23)cc1 | > 25 | > 25 | > 50 | –
C/C=C/C(=O)NCCOc1ccc(Oc2c(-c3ccc(F)cc3)sc3cc(O)ccc23)cc1 | 21.7 | 12.4 | > 50 | –
O=C(/C=C/CNCCOc1ccc(Oc2c(-c3ccc(F)cc3)sc3cc(O)ccc23)cc1)N1CCOCC1 | 8.24 | 18.6 | > 50 | –
CC/C(=C(\c1ccccc1)c1ccc(OCCN(C)C)cc1)c1ccccc1 [TAMOXIFEN] | – | 16.8 | > 50 | –
CC(Cc1cccc(C(F)(F)F)c1)NCCOC(=O)c1ccccc1 (configuration not stated) [BENFLUOREX] | – | – | – | half-life [8]: 28.3 min
O=C(CCCNCCOc1ccc(Oc2c(-c3ccc(F)cc3)sc3cc(O)ccc23)cc1)N1CCC1 | > 25 | > 25 | > 50 | inhibition [9]: Active; inhibition [10]: Active; inhibition [11]: Active
O=C(/C=C/CN1CC(Oc2ccc(Oc3c(-c4ccc(F)cc4)sc4cc(O)ccc34)cc2)C1)N1CCC1 | > 25 | 5.45 | > 50 | –

Reference: ChEMBL document CHEMBL4837222, “Design and synthesis of novel benzothiophene analogs as selective estrogen receptor covalent antagonists against breast cancer” (Eur J Med Chem, 2021)
